# Laboratory results as given in article PMC9293343 (Chemmedchem, 2021).
# Experiments:
# [1] = target: T1, Neh1 (residues 445–523, Neh1‐ΔLZIP) domain of NRF2 (Homo sapiens, UniProt Q16236); test: 1H-15N HSQC small-molecule titration; format: binding
# T1 sequence (Q16236 445-523): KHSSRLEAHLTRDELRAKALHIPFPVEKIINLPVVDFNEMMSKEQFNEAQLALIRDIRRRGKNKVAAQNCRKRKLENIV
# In short: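 15N-labelled human NRF2 residues 445–523 were expressed in E. coli BL21(DE3) with TEV-cleaved MBP/His tags and used at 50 μM in 50 mM sodium phosphate pH 6.5, 150 mM NaCl, 1 mM DTT. Test compound (50 mM DMSO-d6 stock) was titrated to final 0.250, 0.750, 1.5 and 2.0 mM, with 1H-15N HSQC at each step. Combined 1HN/15N CSPs were fitted per residue by nonlinear least squares for KD.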
# Neh1‐ΔLZIP = target: T2, Neh1‐ΔLZIP (Homo sapiens, UniProt Q16236); format: binding; conditions: 0.750 mM compound 2, ARE DNA 0.10, 0.20, 0.30 mM, 50 μM protein
# T2 sequence (Q16236 445-523): T1 sequence (Q16236 445-523)
structure (smiles),measurement,setting,value
"O=C(O)COc1ccc(-c2ccccc2)cc1Br [Compound 2, 2‐((3‐bromo‐[1,1’‐biphenyl]‐4‐yl)oxy)acetic acid]",Kd,"[1]; KD, from CSP values using equation (1), average over R499, D500, R503",1700 ± 100 µM
same,"chemical shift change of side chain amide nitrogen Nδ2 of N482, measured value",[1]; at approximately 50–60 % protein fraction bound,0.64 ppm
same,"CSP, backbone amide of N482",[1]; upon addition of compound 2,0.04 ppm
same,replacement of compound by ARE DNA (competition),Neh1‐ΔLZIP,final spectrum which is very close to the spectrum of Neh1‐ΔLZIP bound to ARE
